From ChEMBL document CHEMBL4219023, “Synthesis and biological activity of novel tert-amylphenoxyalkyl (homo)piperidine derivatives as histamine H3R ligands” (Bioorg Med Chem, 2017)
Active and inactive are the calls of the source. No cut-off for these calls is given here.

Tests used:
[1] = molecular target: T1, Histamine H3 receptor (Homo sapiens, UniProt Q9Y5N1); test: Displacement of [125I]Iodoproxyfan from recombinant human histamine H3 receptor expressed in CHOK1 cell membranes after 90 mins
T1 sequence (Q9Y5N1 whole entry): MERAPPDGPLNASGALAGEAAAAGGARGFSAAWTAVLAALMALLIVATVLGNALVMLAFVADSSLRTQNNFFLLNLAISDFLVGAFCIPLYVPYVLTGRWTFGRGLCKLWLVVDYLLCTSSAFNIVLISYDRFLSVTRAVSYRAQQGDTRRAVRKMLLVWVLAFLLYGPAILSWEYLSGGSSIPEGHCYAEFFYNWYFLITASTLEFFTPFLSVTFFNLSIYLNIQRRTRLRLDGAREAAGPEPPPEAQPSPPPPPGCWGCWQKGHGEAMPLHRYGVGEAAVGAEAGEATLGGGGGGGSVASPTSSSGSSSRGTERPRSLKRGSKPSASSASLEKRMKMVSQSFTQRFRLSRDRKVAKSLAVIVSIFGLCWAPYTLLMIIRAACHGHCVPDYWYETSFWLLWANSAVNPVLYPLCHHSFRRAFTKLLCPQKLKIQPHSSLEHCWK
Summary of the method: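 Membranes of CHO-K1 cells expressing hH3R were incubated 90 min at 25 °C, shaken at 250 rpm, with [125I]iodoproxyfan (16–50 pM) and test compound. Nonspecific binding was defined with 1 μM imetit. Separation by filtration on PEI-treated GF/B filters. Ki obtained from IC50 by Cheng-Prusoff.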

[2] = Lipophilicity of compound by RP-TLC analysis; format: physicochemical; conditions: methanol:acetic acid:water
Summary of the method: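 Reversed-phase TLC on RP-18 plates with methanol:acetic acid:water mobile phase (acid constant at 10%, methanol 85–55% in 5% steps). Spots visualised with iodine. RM values were derived from Rf and extrapolated to zero methanol to give RM0.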

[3] = Safety index, ratio of compound IC50 to doxorubicin IC50 for HEK293 cells after 48 hrs by EZ4U non-radioactive cell proliferation assay; format: ADME, cell-based; conditions: human, read-out: Ratio IC50
[4] = Safety index, ratio of compound IC50 to doxorubicin IC50 for human IMR32 cells after 48 hrs by EZ4U Non-radioactive cell proliferation assay; format: ADME, cell-based; conditions: IMR-32 cells, read-out: Ratio IC50
[5] = tested on: Mus musculus; test: Anticonvulsant activity in CF-1 albino mouse assessed as protection against maximal electroshock-induced seizures at 30 mg/kg, ip after 0.5 hrs; format: functional, organism-based
Summary of the method: (§1)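 Male CF-1 albino mice received compound i.p. as a suspension in 0.5% methylcellulose (30, 100 or 300 mg/kg). Maximal electroshock seizure test read 0.5 h and 4 h after dosing. Result given as animals protected/animals tested.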

[6] = tested on: Mus musculus; test: Anticonvulsant activity in CF-1 albino mouse assessed as protection against subcutaneous pentetrazole-induced seizures at 100 mg/kg, ip after 4 hrs; format: functional, organism-based
[7] = tested on: Mus musculus; test: Anticonvulsant activity in CF-1 albino mouse assessed as protection against maximal electroshock-induced seizures at 100 mg/kg, ip after 4 hrs; format: functional, organism-based; summary of the method: as §1
[8] = tested on: Mus musculus; test: Neurotoxicity in CF-1 albino mouse at 30 mg/kg, ip after 4 hrs by rotarod test; format: toxicity, organism-based; conditions: in vivo
Summary of the method: (§2)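 Male CF-1 mice were dosed i.p. with compound suspended in 0.5% methylcellulose (30, 100 or 300 mg/kg). Neurotoxicity was scored by rotarod 0.5 h and 4 h after dosing, as animals showing toxicity/animals tested. Type of toxicity was noted, e.g. inability to grasp the rod, tremors, death.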

[9] = tested on: Mus musculus; test: Anticonvulsant activity in CF-1 albino mouse assessed as protection against subcutaneous pentetrazole-induced seizures at 100 mg/kg, ip after 0.5 hrs; format: functional, organism-based
[10] = tested on: HEK293; test: Cytotoxicity against HEK293 cells assessed as reduction in cell viability after 48 hrs by EZ4U Non-radioactive cell proliferation assay; format: cell-based; conditions: Homo sapiens, HEK293, 48 h
Summary of the method: (§3)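 IMR-32 cells (2×10^4/well) or HEK-293 cells (1.5×10^4/well) in DMEM with 10% FBS were preincubated 24 h at 37 °C, 5% CO2. Compounds from 25 mM DMSO stocks were added at final 0.01–250 μM, with DMSO ≤1%. After 48 h, EZ4U label was added for 5 h and absorbance read at 492 nm.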

[11] = tested on: Mus musculus; test: Anticonvulsant activity in CF-1 albino mouse assessed as protection against maximal electroshock-induced seizures at 30 mg/kg, ip after 4 hrs; format: functional, organism-based; summary of the method: as §1
[12] = tested on: Mus musculus; test: Anticonvulsant activity in CF-1 albino mouse assessed as protection against subcutaneous pentetrazole-induced seizures at 30 mg/kg, ip after 0.5 hrs; format: functional, organism-based
[13] = tested on: Mus musculus; test: Neurotoxicity in CF-1 albino mouse at 100 mg/kg, ip after 4 hrs by rotarod test; format: toxicity, organism-based; conditions: in vivo; summary of the method: as §2
[14] = tested on: Mus musculus; test: Anticonvulsant activity in CF-1 albino mouse assessed as protection against subcutaneous pentetrazole-induced seizures at 30 mg/kg, ip after 4 hrs; format: functional, organism-based
[15] = tested on: IMR-32; test: Cytotoxicity against human IMR32 cells assessed as reduction in cell viability after 48 hrs by EZ4U Non-radioactive cell proliferation assay; format: cell-based; conditions: IMR-32, 48 h; summary of the method: as §3
[16] = molecular target: CYP3A4 (Homo sapiens, UniProt P08684); test: Activation of recombinant human CYP3A4 using Luciferin-BE as substrate at 25 uM in presence of NADPH by P450-Glo luminescence assay relative to control; format: ADME; conditions: recombinant human CYP3A4, probe Luciferin-PPXE, in the assay text read “Luciferin-PPXE” for “Luciferin-BE”, read-out: Activity
CYP3A4, sequence (P08684 whole entry): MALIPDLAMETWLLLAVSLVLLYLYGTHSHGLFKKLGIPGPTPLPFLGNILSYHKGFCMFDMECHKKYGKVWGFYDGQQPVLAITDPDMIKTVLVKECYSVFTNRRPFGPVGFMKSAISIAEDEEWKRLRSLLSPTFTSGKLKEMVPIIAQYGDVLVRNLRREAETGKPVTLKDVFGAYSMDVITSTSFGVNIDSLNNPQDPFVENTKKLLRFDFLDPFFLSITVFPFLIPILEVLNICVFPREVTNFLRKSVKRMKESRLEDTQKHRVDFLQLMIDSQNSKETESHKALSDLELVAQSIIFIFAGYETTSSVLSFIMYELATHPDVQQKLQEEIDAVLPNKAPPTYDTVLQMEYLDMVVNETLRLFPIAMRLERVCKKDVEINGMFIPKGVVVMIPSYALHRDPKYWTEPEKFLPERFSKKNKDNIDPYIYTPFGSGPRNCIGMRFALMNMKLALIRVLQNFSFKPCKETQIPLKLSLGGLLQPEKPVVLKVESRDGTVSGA
Summary of the method: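 Recombinant human CYP3A4 P450-Glo luminescence assay: enzyme converts luciferin substrate to D-luciferin, then firefly luciferase is added and light output read as a measure of CYP3A4 activity. Final ligand concentrations 0.025–25 μM.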

[17] = molecular target: T1, Histamine H3 receptor; test: Antagonist activity at recombinant human histamine H3 receptor expressed in HEK293 cells assessed as inhibition of forskolin-stimulated intracellular cAMP accumulation after 30 mins by TR-FRET TR-FRET assay; format: functional, cell-based
Summary of the method: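 TR-FRET cAMP immunoassay in HEK293 cells stably expressing hH3R, 300 cells/well. (R)-α-methylhistamine (15 nM), forskolin (10 μM) and antagonist (0.1 nM–10 μM) added together. Stimulation 30 min at room temperature, then Eu-cAMP tracer and ULight anti-cAMP antibody added for 1 h. Mean of three experiments, each in triplicate.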

[18] = tested on: Mus musculus; test: Anticonvulsant activity in CF-1 albino mouse assessed as protection against maximal electroshock-induced seizures at 300 mg/kg, ip after 0.5 hrs; format: functional, organism-based; summary of the method: as §1
[19] = tested on: Mus musculus; test: Neurotoxicity in CF-1 albino mouse assessed as death at 300 mg/kg, ip after 0.5 hrs by rotarod test; conditions: in vivo
[20] = tested on: Mus musculus; test: Anticonvulsant activity in CF-1 albino mouse assessed as protection against maximal electroshock-induced seizures at 100 mg/kg, ip after 0.5 hrs; format: functional, organism-based; summary of the method: as §1
[21] = tested on: Rattus norvegicus; test: Anticonvulsant activity in albino Sprague-Dawley rat assessed as protection against maximal electroshock-induced seizures at 30 mg/kg, po after 0.5 to 4 hrs; format: functional, organism-based
Summary of the method: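 Male Sprague-Dawley rats, four per group, were given compound orally at a fixed 30 mg/kg in 0.5% methylcellulose suspension. Maximal electroshock test was read at 0.5 h and 4 h.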

[22] = tested on: Mus musculus; test: Neurotoxicity in CF-1 albino mouse assessed as death at 300 mg/kg, ip after 0.5 hrs by rotarod test; format: toxicity, organism-based; conditions: in vivo
Summary of the method: (§4)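 Anticonvulsant Screening Program (NINDS) Phase 1 neurotoxicity screen in male albino CF-1 mice. Compounds were given i.p. as suspensions in 0.5% methylcellulose at 30, 100 and/or 300 mg/kg, and animals were observed 0.5 h and 4 h after dosing. The rotarod test was scored as number of animals showing toxicity over number tested, with the kind of toxicity recorded: inability to grasp rotorod, death, diarrhea, continuous seizure activity, loss of righting reflex, myoclonic jerks or tremors.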

[23] = molecular target: T1, Histamine H3 receptor; test: Displacement of [3H]Nalpha-Methylhistamine from recombinant human histamine H3 receptor expressed in HEK293 cell membranes after 90 mins by liquid scintillation counting analysis
[24] = tested on: Mus musculus; test: Neurotoxicity in CF-1 albino mouse assessed as unable to grasp at 100 mg/kg, ip after 0.5 hrs by rotarod test; format: toxicity, organism-based; conditions: in vivo; summary of the method: as §4
[25] = tested on: Mus musculus; test: Neurotoxicity in CF-1 albino mouse assessed as death at 100 mg/kg, ip after 4 hrs by rotarod test; format: toxicity, organism-based; conditions: in vivo; summary of the method: as §4

Row | SMILES | Ki [1] | Rm [2] | Activity [5] | Activity [6] | Activity [7] | Activity [8] | Activity [9] | Activity [11] | Activity [12] | Activity [14] | IC50 [15] | Activity [20] | also measured
1 | CCC(C)(C)c1ccc(OCCCCCCCN2CCCCCC2)cc1.O=C(O)C(=O)O | 128 nM | 2.926 |  |  |  |  |  |  |  |  |  |  | 
2 | CCC(C)(C)c1ccc(OCCCCCCCCN2CCCCC2)cc1.O=C(O)C(=O)O | 326 nM | 3.075 |  |  |  |  |  |  |  |  |  |  | 
3 | CCC(C)(C)c1ccc(OCCCCCN2CCCCC2)cc1.O=C(O)C(=O)O | 8.8 nM | 2.172 | inactive | inactive | inactive | Non-Toxic | inactive | inactive | inactive | inactive | 72700 nM |  | selectivity ratio at 48 h [3]: 50 to 90; selectivity ratio at 48 h [4]: > 1000; IC50 [10]: 41200 nM; Activity [13]: Non-Toxic; activity at 25 µM [16]: 21%; EC50 [17]: 157 nM
4 | CCC(C)(C)c1ccc(OCCCCCCN2CCC(C)CC2)cc1.O=C(O)C(=O)O | 60.5 nM |  | Active | inactive | Active | Non-Toxic | inactive | Active | inactive | inactive |  | Active | Activity [18]: Active; Activity [19]: Toxic
5 | CCC(C)(C)c1ccc(OCCCCCCCCN2CCCCCC2)cc1.O=C(O)C(=O)O | 182 nM | 3.384 |  |  |  |  |  |  |  |  |  |  | 
6 | CCC(C)(C)c1ccc(OCCCCN2CCCCC2)cc1.O=C(O)C(=O)O |  | 1.883 | Active | inactive |  | Non-Toxic | inactive | inactive | inactive | inactive |  | Active | Activity [13]: Non-Toxic; Activity [21]: inactive; Activity [22]: Toxic; Ki [23]: 140 nM; Activity [24]: Toxic
7 | CCC(C)(C)c1ccc(OCCCCCCN2CCCCC2)cc1.O=C(O)C(=O)O | 46.5 nM | 2.456 | inactive | inactive | Active | Non-Toxic | inactive | inactive | inactive | inactive |  | Active | Activity [19]: Toxic; Activity [13]: Non-Toxic; Activity [24]: Toxic
8 | CCC(C)(C)c1ccc(OCCCCN2CCCC(C)C2)cc1.O=C(O)C(=O)O (stereo not given) |  | 2.294 | Active | inactive | Active | Non-Toxic |  | inactive | inactive | inactive |  | Active | Activity [25]: Toxic; Activity [21]: inactive; Activity [22]: Toxic; Ki [23]: 46 nM; Activity [24]: Toxic
9 | COc1cccc2c1C(=O)c1c(O)c3c(c(O)c1C2=O)C[C@@](O)(C(=O)CO)C[C@@H]3O[C@H]1C[C@H](N)[C@H](O)[C@H](C)O1 [DOXORUBICIN] |  |  |  |  |  |  |  |  |  |  | 5.1 nM |  | 
10 | CCC(C)(C)c1ccc(OCCCCCN2CCC(C)CC2)cc1 | 23.4 nM |  |  |  |  |  |  |  |  |  | 27900 nM |  | selectivity ratio at 48 h [3]: 50 to 90; selectivity ratio at 48 h [4]: > 1000; IC50 [10]: 37100 nM; activity at 25 µM [16]: 325%
11 | CCC(C)(C)c1ccc(OCCCCCCCN2CCC(C)CC2)cc1.O=C(O)C(=O)O | 64.4 nM |  | inactive | inactive | Active | Non-Toxic | inactive | inactive | inactive | inactive |  | Active | 
12 | CCC(C)(C)c1ccc(OCCCCCN2CCCC(C)C2)cc1.O=C(O)C(=O)O (stereo not given) | 13.6 nM | 2.342 | inactive | inactive | Active | Non-Toxic | inactive | inactive | inactive | inactive | 30900 nM |  | selectivity ratio at 48 h [3]: 50 to 90; selectivity ratio at 48 h [4]: > 1000; IC50 [10]: 25100 nM; activity at 25 µM [16]: 52%; EC50 [17]: 164 nM
